This passage reports Activity and IC50 results from ChEMBL document CHEMBL1151781, “Selectivity of inhibitors of endocannabinoid biosynthesis evaluated by activity-based protein profiling” (Bioorg Med Chem Lett, 2008).

Test [1] has as its target T1, Fatty-acid amide hydrolase 1 (Mus musculus) (UniProt O08914).
T1 sequence (whole entry): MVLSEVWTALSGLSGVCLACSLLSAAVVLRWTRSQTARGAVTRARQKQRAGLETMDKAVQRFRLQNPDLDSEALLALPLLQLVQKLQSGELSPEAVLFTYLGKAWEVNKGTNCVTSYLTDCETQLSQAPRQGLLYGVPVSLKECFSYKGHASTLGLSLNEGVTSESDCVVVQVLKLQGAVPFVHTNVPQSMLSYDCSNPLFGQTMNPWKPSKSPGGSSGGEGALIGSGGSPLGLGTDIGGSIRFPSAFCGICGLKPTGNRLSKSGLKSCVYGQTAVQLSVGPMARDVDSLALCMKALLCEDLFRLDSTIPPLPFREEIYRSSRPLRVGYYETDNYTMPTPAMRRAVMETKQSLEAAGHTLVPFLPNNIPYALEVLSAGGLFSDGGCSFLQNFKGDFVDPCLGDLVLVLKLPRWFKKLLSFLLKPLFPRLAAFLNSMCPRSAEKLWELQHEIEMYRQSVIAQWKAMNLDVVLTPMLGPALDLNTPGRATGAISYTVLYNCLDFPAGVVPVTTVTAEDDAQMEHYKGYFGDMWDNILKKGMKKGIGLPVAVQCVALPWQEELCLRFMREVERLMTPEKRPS
Nature of the test: Inhibition of FAAH in mouse brain at 0.01 to 100 uM treated for 30 mins by SDS-PAGE using rhodamine-tagged FP probe. The class given is tissue-based. The method, boiled down:
(§1)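 Mouse brain membrane proteome preincubated with inhibitor across 0.01-100 μM for 30 min. A rhodamine-tagged fluorophosphonate probe (FP-Rh) was then added for 60 min. Samples were resolved by SDS-PAGE, and probe labeling of each hydrolase band was read by in-gel fluorescence scanning.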

In test [2] the target is T2, Neutral cholesterol ester hydrolase 1 (Mus musculus) (UniProt Q8BLF1).
T2 sequence (whole entry): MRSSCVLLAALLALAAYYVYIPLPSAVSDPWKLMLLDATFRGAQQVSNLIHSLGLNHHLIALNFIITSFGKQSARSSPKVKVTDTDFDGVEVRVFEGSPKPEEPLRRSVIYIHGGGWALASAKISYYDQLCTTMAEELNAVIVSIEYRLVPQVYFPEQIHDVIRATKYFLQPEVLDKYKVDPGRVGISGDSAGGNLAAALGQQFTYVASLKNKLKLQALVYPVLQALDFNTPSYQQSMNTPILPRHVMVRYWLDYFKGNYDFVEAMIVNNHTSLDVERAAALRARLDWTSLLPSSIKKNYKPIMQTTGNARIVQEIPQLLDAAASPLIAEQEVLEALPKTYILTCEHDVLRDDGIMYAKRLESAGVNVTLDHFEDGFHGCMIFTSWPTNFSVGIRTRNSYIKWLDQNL
Nature of the test: Inhibition of KIAA1363 in mouse brain at 0.01 to 100 uM treated for 30 mins by SDS-PAGE using rhodamine-tagged FP probe. The class given is tissue-based. The method, boiled down:
as §1

Test [3] addresses Monoglyceride lipase (Mus musculus) (UniProt O35678). The experiment in a line: Inhibition of MAGL in mouse brain at 0.01 to 100 uM treated for 30 mins by SDS-PAGE using rhodamine-tagged FP probe. It is filed as tissue-based. In a few lines: as §1
The target of test [4] is T3, Lysophosphatidylserine lipase ABHD12 (Mus musculus) (UniProt Q99LR1).
T3 sequence (whole entry): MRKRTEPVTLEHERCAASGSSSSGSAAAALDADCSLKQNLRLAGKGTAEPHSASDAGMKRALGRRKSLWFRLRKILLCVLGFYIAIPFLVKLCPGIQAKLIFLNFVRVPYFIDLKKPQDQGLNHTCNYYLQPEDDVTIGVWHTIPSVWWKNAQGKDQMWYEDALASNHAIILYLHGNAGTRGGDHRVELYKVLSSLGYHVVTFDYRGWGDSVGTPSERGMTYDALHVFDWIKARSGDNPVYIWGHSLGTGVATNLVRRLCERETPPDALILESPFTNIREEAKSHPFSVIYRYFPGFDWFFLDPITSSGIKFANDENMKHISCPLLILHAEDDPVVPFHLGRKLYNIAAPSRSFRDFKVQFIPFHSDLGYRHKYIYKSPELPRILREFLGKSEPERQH
Nature of the test: Inhibition of ABHD12 in mouse brain at 0.01 to 100 uM treated for 30 mins by SDS-PAGE using rhodamine-tagged FP probe. It is filed as tissue-based. The method, boiled down: as §1

Test [5] has as its target T4, Diacylglycerol lipase-beta (Mus musculus) (UniProt Q91WC9).
T4 sequence (whole entry): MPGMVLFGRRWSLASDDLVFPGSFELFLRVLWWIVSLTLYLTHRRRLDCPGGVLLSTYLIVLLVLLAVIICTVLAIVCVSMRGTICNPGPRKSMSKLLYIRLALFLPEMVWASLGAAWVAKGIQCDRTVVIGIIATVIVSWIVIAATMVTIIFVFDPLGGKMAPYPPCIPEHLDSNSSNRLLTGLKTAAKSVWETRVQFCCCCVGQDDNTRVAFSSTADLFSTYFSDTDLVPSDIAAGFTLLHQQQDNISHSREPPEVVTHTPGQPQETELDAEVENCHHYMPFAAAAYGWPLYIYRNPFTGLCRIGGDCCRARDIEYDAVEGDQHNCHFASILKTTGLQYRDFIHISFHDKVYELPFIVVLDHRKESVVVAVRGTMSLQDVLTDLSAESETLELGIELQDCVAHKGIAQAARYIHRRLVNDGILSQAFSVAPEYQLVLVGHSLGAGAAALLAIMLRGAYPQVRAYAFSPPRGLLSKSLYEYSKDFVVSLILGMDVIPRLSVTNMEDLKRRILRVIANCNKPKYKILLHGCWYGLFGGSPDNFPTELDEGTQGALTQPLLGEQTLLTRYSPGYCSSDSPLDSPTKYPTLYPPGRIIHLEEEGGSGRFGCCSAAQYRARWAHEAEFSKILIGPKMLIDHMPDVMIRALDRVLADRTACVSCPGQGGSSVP
The experiment in a line: Inhibition of DAGLbeta in mouse brain assessed as >15 average spectral count at 50 uM treated for 30 mins by ABPP-MudPIT assay. It is filed as tissue-based.

In test [6] the target is T4, Diacylglycerol lipase-beta (Mus musculus). The experiment in a line: Inhibition of DAGLbeta in mouse brain assessed as >15 average spectral count at 5 uM treated for 30 mins by ABPP-MudPIT assay. It is filed as tissue-based.
Test [7] concerns the target Platelet-activating factor acetylhydrolase (Homo sapiens, UniProt Q13093). The experiment in a line: Inhibition of recombinant PLA2g7 transfected in HEK293T cells by SDS-PAGE using rhodamine-tagged FP probe. The class given is cell-based, HEK-293T. The method, boiled down:
(§2)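 HEK293T cells were transfected with cDNA for the target hydrolase. The transfected proteome was treated with inhibitor across 0.01-100 μM, then labeled with rhodamine-tagged fluorophosphonate probe (FP-Rh). Loss of probe labeling was read to give IC50. Values are means ± standard errors of three independent experiments.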

Test [8] deals with Diacylglycerol lipase-beta (Homo sapiens) (UniProt Q8NCG7). The experiment in a line: Inhibition of recombinant DAGLbeta overexpressed in african green monkey COS7 cells assessed as accumulation of 2-arachidonoylglycerol […]. The class given is cell-based. The conditions noted are these: COS-7. (In general: A western blot detects proteins with antibodies after separation by electrophoresis.)
Sequence of Diacylglycerol lipase-beta (Homo sapiens) (Q8NCG7 whole entry): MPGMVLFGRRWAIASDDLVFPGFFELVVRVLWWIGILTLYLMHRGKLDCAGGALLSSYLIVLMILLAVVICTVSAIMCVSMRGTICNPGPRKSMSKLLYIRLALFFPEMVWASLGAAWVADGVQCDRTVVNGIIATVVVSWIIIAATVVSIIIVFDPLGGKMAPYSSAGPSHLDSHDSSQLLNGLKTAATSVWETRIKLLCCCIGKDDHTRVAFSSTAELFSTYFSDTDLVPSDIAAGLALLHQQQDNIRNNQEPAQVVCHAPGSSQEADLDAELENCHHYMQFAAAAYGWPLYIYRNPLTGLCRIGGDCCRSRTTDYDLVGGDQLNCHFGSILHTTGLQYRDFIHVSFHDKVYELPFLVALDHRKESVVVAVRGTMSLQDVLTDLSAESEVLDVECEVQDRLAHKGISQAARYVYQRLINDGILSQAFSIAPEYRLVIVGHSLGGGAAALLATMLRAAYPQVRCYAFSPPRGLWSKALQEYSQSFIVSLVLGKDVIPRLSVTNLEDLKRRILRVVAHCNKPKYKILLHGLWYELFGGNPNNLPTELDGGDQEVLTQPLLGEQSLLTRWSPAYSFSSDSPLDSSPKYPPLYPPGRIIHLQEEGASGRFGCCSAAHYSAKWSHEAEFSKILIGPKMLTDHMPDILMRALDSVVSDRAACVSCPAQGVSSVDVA

Test [9] deals with Fatty-acid amide hydrolase 1 (Homo sapiens, UniProt O00519). Nature of the test: Inhibition of recombinant FAAH transfected in HEK293T cells by SDS-PAGE using rhodamine-tagged FP probe. The class given is cell-based, HEK-293T. In a few lines:
as §2

Active and inactive are the calls of the source. No cut-off for these calls is given here.

Sequence of Fatty-acid amide hydrolase 1 (O00519 whole entry): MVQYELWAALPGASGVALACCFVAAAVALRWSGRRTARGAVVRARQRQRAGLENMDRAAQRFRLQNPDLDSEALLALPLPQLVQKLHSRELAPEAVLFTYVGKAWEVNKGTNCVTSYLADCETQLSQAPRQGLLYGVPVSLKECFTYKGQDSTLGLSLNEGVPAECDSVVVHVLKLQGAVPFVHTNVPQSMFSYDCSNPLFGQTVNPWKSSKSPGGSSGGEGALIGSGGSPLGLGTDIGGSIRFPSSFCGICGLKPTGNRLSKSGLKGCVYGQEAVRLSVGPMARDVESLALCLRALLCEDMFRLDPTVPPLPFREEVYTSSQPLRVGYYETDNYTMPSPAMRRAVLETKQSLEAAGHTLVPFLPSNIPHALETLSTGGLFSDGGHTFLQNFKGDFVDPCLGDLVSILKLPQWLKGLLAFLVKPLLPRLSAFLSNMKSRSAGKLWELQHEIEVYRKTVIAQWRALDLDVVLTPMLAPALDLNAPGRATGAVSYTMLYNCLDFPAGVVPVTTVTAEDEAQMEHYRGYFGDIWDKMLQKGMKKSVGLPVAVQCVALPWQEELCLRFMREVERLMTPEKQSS
Sequence of Monoglyceride lipase (Mus musculus) (O35678 whole entry): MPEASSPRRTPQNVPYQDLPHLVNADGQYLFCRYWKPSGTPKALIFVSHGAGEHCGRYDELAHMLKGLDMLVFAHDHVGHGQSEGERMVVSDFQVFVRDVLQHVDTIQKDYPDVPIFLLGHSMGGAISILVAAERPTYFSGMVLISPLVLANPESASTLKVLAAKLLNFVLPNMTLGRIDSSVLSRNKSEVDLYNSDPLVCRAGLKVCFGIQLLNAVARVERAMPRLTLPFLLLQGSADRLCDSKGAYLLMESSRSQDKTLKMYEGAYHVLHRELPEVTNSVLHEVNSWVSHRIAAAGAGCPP
Sequence of Platelet-activating factor acetylhydrolase (Q13093 whole entry): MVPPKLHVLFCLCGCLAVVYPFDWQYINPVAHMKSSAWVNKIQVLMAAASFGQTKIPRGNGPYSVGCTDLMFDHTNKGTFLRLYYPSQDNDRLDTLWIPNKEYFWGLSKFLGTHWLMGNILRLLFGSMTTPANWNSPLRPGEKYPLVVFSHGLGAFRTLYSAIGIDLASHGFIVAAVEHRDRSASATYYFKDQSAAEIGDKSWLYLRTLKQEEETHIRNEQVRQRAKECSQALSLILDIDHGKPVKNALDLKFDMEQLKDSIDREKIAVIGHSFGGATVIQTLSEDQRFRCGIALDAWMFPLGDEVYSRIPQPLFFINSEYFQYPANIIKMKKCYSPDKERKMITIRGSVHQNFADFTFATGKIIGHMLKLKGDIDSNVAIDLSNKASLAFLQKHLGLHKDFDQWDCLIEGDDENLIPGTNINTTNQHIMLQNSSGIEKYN

As usually defined, the IC50 is the concentration needed to halve the response being measured. In the case of `CCCCCCCCCCC[C@@H](C[C@@H]1OC(=O)[C@H]1CCCCCC)OC(=O)[C@H](CC(C)C)NC=O` [ORLISTAT], the outcome in test [1], in test [2], in test [3], in test [4] and in test [8] was Active. Besides, the result in test [5] and in test [6] was inactive. The IC50 in [7] is 0.05 µM; in test [9] it was above 100 µM.

`O=C(NCCCCCCNC(=O)ON=C1CCCCC1)ON=C1CCCCC1`: the outcome in test [1], in test [2], in test [3], in test [4] and in [8] was Active. Moreover, the outcome in [5] and in [6] was inactive. Besides, the 50% inhibitory concentration (IC50) in [7] was determined as 11 µM; in test [9] it was 70 µM.
